Screening data: PubChem, Johns Hopkins Ion Channel Center
This is a sample that favours compounds with a hit; in the whole collection about 2.3% have one here.
TRPC4 inh: inhibitors of mouse TRPC4 channel; Q9QUQ5; HEK293 TRPC4beta/mu-opioid, DAMGO-evoked Fluo4 calcium flux; hits give low values; B-score at 10 µM; 0.39% of 300,000 active; AID 2247;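 active = B-score over 3 SD under the library average, no early fluorescence shift, positive overall ratio signal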
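Material: HEK293 cells with stable TRPC4beta plus mu-opioid receptor expression / Probe or stimulus: DAMGO in two steps, submaximal then maximal / Compound: single concentration per test compound / Technique: kinetic Fluo4 fluorescence imaging of calcium influx / Read-out: per-well B score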
TRPC6 activator: mouse TRPC6 channel activation. HEK293-TRPC6 membrane potential dye fluorescence; hits give high values. B-score at 10 µM. 0.13% of 310,000 active;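 active = B-score of the integrated fluorescence ratio above library mean plus 3 SD, and starting fluorescence ratio within library mean plus 5 SD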;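 also: higher score means more depolarization so channel activation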
Target sequence (Q61143 whole entry, looked up): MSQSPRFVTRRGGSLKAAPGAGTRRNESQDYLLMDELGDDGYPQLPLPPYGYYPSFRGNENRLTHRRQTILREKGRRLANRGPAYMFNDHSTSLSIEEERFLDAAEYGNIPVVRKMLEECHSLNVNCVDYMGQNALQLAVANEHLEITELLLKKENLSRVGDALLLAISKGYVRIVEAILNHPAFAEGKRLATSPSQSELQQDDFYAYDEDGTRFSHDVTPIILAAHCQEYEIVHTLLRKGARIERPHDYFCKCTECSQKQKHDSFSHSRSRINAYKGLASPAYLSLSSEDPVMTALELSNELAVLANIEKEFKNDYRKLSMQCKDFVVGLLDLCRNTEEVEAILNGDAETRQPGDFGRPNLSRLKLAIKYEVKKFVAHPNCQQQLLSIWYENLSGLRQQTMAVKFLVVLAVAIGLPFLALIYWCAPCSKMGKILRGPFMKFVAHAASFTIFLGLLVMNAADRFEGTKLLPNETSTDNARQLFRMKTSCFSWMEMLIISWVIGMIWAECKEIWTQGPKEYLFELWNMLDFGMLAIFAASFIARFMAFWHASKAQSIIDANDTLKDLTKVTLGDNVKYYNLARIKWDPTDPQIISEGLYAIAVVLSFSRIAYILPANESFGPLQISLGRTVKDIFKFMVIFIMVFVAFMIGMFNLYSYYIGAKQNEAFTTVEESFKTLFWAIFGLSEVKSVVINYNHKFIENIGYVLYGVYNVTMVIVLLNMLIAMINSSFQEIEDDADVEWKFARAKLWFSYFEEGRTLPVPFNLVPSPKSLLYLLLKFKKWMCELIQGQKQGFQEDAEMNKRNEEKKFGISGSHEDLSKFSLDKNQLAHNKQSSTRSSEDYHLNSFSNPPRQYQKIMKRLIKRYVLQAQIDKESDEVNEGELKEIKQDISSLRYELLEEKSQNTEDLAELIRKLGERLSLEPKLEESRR
TRPC4 agonist: TRPC4 (mouse) channel activation; Q9QUQ5; HEK293 TRPC4beta/mu-opioid, Fluo4 calcium fluorescence; hits give high values; B-score at 10 µM; 0.49% of 310,000 active; AID 2237;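 active = B-score above 5 SD of library B-scores, and initial fluorescence ratio not above library mean plus 5 SD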;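 also: positive B-score marks a calcium rise read as TRPC4 activation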
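System: HEK293 cells stably co-expressing mouse TRPC4beta and mu-opioid receptor; Schedule: Fluo4 dye loading 45 min at room temperature, 110 s recording; Detection: Fluo4 fluorescence, kinetic; Evaluation: B-scored integrated calcium fluorescence ratio; Controls: buffer (low) and maximal DAMGO (high).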
TRPC6 inhibitor: blocks the mouse TRPC6 cation channel; HEK293-TRPC6, membrane potential dye, ACh-evoked depolarization; hits give low values; 1.1% of 310,000 active; B-score at 10 µM;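 active = B-score under library mean minus 3 SD, initial fluorescence not abnormally high, positive integrated signal ratio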;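 also: B-score derived from integrated fluorescence ratio over the kinetic read; more negative B-score means stronger inhibition of depolarization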
TRPC4 potent: TRPC4 (mouse) allosteric potentiation; Q9QUQ5; HEK293 TRPC4beta/mu-opioid, DAMGO EC20, Fluo-4 Ca2+ flux; hits give high values; B-score at 10 µM; 0.42% of 310,000 active; AID 2227;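 active = B-score of calcium response area above 5 SD of library B-scores, with initial fluorescence ratio within 5 SD of library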;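 also: B-score of integrated fluorescence ratio over time as area under calcium response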
* hit, by the source's call; i = inactive.

SMILES | TRPC4 inh | TRPC6 activator | TRPC4 agonist | TRPC6 inhibitor | TRPC4 potent
Cc1cc(C)c(C(=O)c2ccc(C(=O)N(C(C)C)C(C)C)cc2)c(C)c1 | i | i | i | i | 10*
O=C(C[n+]1ccc(C(=O)NCc2ccccc2)cc1)c1ccc(OC(F)F)cc1 | i | i | i | i | 10*
O=S(=O)(Nc1ccc(S(=O)(=O)Nc2ccccc2)cc1)c1ccccc1 | i | i | i | i | 11*
COCCN1CC(O)=C(c2nc3ccccc3c(=O)[nH]2)C1=N | i | i | i | i | i
CC(C)c1ccc(S(=O)(=O)N2CCN(C(=O)C3CCCCC3)CC2)cc1 | i | i | i | i | i
CCOC(=O)C1(Cc2cccc(F)c2)CCN(Cc2cnc(C)s2)CC1 | i | i | 66* | i | i
Cn1c(=O)n(CC(=O)NCC2CCCO2)c(=O)c2c3c(sc21)CCCC3 (stereo unspecified) | i | i | i | i | i
Cc1cc(C)nc(NNS(=O)(=O)c2ccc(F)c(Cl)c2)n1 | i | i | i | i | 17*
CCOC(=O)C1(CCc2ccccc2)CCN(Cc2nccn2CC)CC1 | i | i | i | i | i
S=c1[nH]nc(-c2ccncc2)n1/N=C/C(Cl)=C\c1ccccc1 | i | i | i | i | 12*
OCC(Cc1ccccc1)NCc1ccccc1C(F)(F)F (stereo unspecified) | -6* | i | i | i | i
O=C(CCCc1nc2ccccc2s1)Nc1ccc(N2CCOCC2)cc1 | i | i | i | i | i
CCOC(=O)CC(NC(=O)c1cc2cc(Br)ccc2oc1=O)c1cccc([N+](=O)[O-])c1 (stereo unspecified) | i | i | i | i | 26*
Cc1ccc(CNc2nc(-c3cccs3)nc3ccccc23)cc1 | i | i | i | i | i
C/C(=N/NC(=O)c1ccc(Cn2cccn2)o1)c1cccc(NC(=O)c2ccncc2)c1 | -6* | i | 62* | i | i
Cn1c(-c2ccc(F)cc2)cnc1NCc1ccc(F)cc1 | -6* | i | i | i | i
O=C(Nc1sc2c(c1C(=O)O)CCC2)C(=O)N1CCOCC1 | i | i | i | i | i
Sc1oc(-c2ccccc2)cc1C=Nc1ccccc1 | i | i | i | i | i
CCC(=O)N1CCc2cc(S(=O)(=O)NCCCN(CC)Cc3ccccc3)ccc21 | i | i | 50* | i | i
CCN(CC)CCCNC(=O)Cn1cnc2ccc(S(=O)(=O)N3CCC(C)CC3)cc2c1=O | i | i | i | i | 12*
CCN1CCN(c2ccc(S(=O)(=O)N3CCCCC3)cc2NC(=O)CC(C)c2ccccc2)CC1 (stereo unspecified) | i | i | 118* | i | i
COc1ccc(-n2cc(CNCc3cccnc3)c(-c3cccc(F)c3)n2)cc1 | i | i | 94* | i | i
COc1ccc(C(=O)NC(=S)NNC(=O)c2cccc(C)c2)cc1 | i | i | 214* | i | i
c1ccc(Cn2c(NCc3ccco3)nc3ccccc32)cc1 | -6* | i | i | i | i
O=C(Cc1ccc(NC2=NC3CS(=O)(=O)CC3S2)cc1)NCCc1ccccc1 (stereo unspecified) | i | i | i | i | i
SMILES | TRPC4 inh | TRPC6 activator | TRPC4 agonist | TRPC6 inhibitor | TRPC4 potent
Cc1ccccc1C1c2[nH]c3ccccc3c2C[C@H]2C(=O)N(C3CCN(Cc4ccccc4)CC3)CC(=O)N12 (stereo partly specified) | i | i | 48* | i | i
O=C([O-])c1cc(-c2ccccc2)cc(-c2ccccc2)[n+]1Cc1ccccc1 | i | i | i | -5.4* | i
CC1CC(C)CN(CCCNC(=O)COc2cc(=O)n(C)c3ccccc23)C1 (stereo unspecified) | i | i | 85* | i | 10*
OC(CNC1CCCc2ccccc21)COc1ccc2ccccc2c1 (stereo unspecified) | i | i | 101* | i | i
Cc1cc(OCCCCCNCCO)cc(C)c1Cl | i | i | i | i | i
O=C(Nc1ccc(Cl)cc1)N1CCC(c2nc(-c3cccs3)no2)CC1 | i | i | 137* | i | i
C=CCN(CC=C)CCOc1ccccc1 | i | i | i | i | 12*
CC(C)(C)C(=O)Nc1ccccc1N1CCN(c2ccc(F)cc2)CC1 | i | i | i | i | i
COc1ccc(Cl)cc1C(=O)NCCN(C)C | i | i | i | i | 28*
CN(CC(=O)Nc1n[nH]c(=S)s1)S(=O)(=O)c1cccc2cccnc12 | i | i | i | i | i
Cc1ccc(/C=N/NC(=O)C2COc3ccccc3O2)s1 (stereo unspecified) | i | i | i | i | 76*
O=C(c1ccncc1)N1CCN(C(=O)c2cccs2)CC1 | i | i | i | i | i
Cc1ccc(SCCNC(=S)Nc2cc(C)ccc2C)cc1 | i | i | i | i | i
OC(COCc1ccc(Cl)cc1)CN1CCCCC1 (stereo unspecified) | i | i | i | i | i
CCCn1c(=O)c(C(=O)NNC(=O)c2ccccc2Cl)c(O)c2ccccc21 | i | i | 48* | i | i
CC(C)CN1CCN(Cc2cccn2-c2cccnc2)CC1CCO (stereo unspecified) | i | i | i | i | i
Cc1ccccc1C(=O)Nc1cc(S(=O)(=O)N2CCCCC2)ccc1N1CCN(C)CC1 | i | i | i | i | 11*
Clc1ccc2c(c1)CCc1cccnc1C2=C1CCNCC1 | i | i | i | -6* | i
O=C(Cn1cnc(S(=O)(=O)N2CCCC2)c1)Nc1ccc(OC(F)(F)F)cc1 | i | i | i | i | i
Cc1nc2c(c(=O)c3ccccc3n2C)c(=O)n1C1CCCCCC1 | i | i | i | i | i
COC(=O)C(C)Oc1ccc(=O)[nH]n1 (stereo unspecified) | i | i | i | i | i
CN1CCN(S(=O)(=O)c2ccc(NC(=O)c3cccc(F)c3)cc2)CC1 | i | i | i | i | i
COc1ccc(C(O)(C(C)C)C(CN2CCOCC2)c2ccc(Cl)cc2)cc1 (stereo unspecified) | i | i | i | i | 12*
CCCC(=O)NC(=S)Nc1ccc(S(=O)(=O)Nc2ccc(OCC)cc2)cc1 | i | i | i | i | i
